Screening data from PubChem BioAssay.
TRPC4 potent = positive allosteric modulators of TRPC4, primary screen, cell-based, mouse TRPC4beta, HEK293 mu-opioid, Fluo-4 calcium | AID 2227, 2009 | 310,000 tested, 0.42% active | Short transient receptor potential channel 4 (Mus musculus), Q9QUQ5 | DAMGO EC20, Fluo-4 Ca2+ flux; stronger effect = higher value | B-score at 10 µM;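 active = B-score of calcium response area above 5 SD of library B-scores, with initial fluorescence ratio within 5 SD of library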
TRPC6 activator = mouse TRPC6 channel activators, primary screen, cell-based, HEK293, membrane potential dye | Short transient receptor potential channel 6 (Mus musculus), Q61143 | HEK293-TRPC6 membrane potential dye fluorescence; stronger effect = higher value | B-score at 10 µM | 310,000 tested, 0.13% active | AID 2550, 2010;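 active = B-score of the integrated fluorescence ratio above library mean plus 3 SD, and starting fluorescence ratio within library mean plus 5 SD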;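 also: higher score means more depolarization so channel activation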
TRPC6 inh = mouse TRPC6 channel inhibitors, primary screen, cell-based, HEK293, membrane potential dye | Short transient receptor potential channel 6 (Mus musculus), Q61143 | ACh-evoked depolarization; stronger effect = lower value | B-score at 10 µM | 310,000 tested, 1.1% active;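 active = B-score under library mean minus 3 SD, initial fluorescence not abnormally high, positive integrated signal ratio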;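 also: B-score derived from integrated fluorescence ratio over the kinetic read; more negative B-score means stronger inhibition of depolarization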
TRPC4 agonist = activators of mouse TRPC4 channel, primary screen, Fluo4 calcium, HEK293 TRPC4beta/mu-opioid cells. Short transient receptor potential channel 4 (Mus musculus), Q9QUQ5. Fluo4 calcium fluorescence; stronger effect = higher value. B-score at 10 µM. 310,000 tested, 0.49% active. AID 2237, 2010;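 active = B-score above 5 SD of library B-scores, and initial fluorescence ratio not above library mean plus 5 SD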;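 also: positive B-score marks a calcium rise read as TRPC4 activation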
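System: HEK293 cells stably co-expressing mouse TRPC4beta and mu-opioid receptor; Schedule: Fluo4 dye loading 45 min at room temperature, 110 s recording; Detection: Fluo4 fluorescence, kinetic; Evaluation: B-scored integrated calcium fluorescence ratio; Controls: buffer (low) and maximal DAMGO (high).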
TRPC4 block = inhibitors of mouse TRPC4 channel, primary screen, Fluo4 calcium, HEK293 TRPC4beta/mu-opioid cells; DAMGO-evoked Fluo4 calcium flux; stronger effect = lower value; B-score at 10 µM; Short transient receptor potential channel 4 (Mus musculus), Q9QUQ5; 300,000 tested, 0.39% active; AID 2247, 2010;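 active = B-score over 3 SD under the library average, no early fluorescence shift, positive overall ratio signal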
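Assay system – HEK293 line stably carrying TRPC4beta and mu-opioid receptor · Doses – single dose · Detection – Fluo4 calcium-dye fluorescence, kinetic read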
TRPC4 sel inh 2 = second check of whether TRPC6 inhibitors also affect mouse TRPC4 | shares compounds with TRPC6 inh | HEK293 TRPC4/MOR, membrane potential dye fluorescence; channel activated by saturating DAMGO dose | inhibition, % at 10 µM | 920 tested, 42% active;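 active = compounds whose fluorescence signal differed from control wells by over 3 SD, either direction, in both duplicate plates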
TRPC4 spec = mouse TRPC4 modulation by TRPC6 hits, confirmation, selectivity assay for TRPC6 inhibitor project, cell-based, HEK293 TRPC4/mu-opioid, membrane potential dye. shares compounds with TRPC6 inh. membrane potential fluorescence. activity change, negative = inhibition, % at 10 µM. 920 tested, 61% active. AID 2777, 2010;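 active = rise or fall in signal beyond 3 SD of buffer-only wells in both replicate plates, either sign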;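 also: integrated kinetic ratio of fluorescence range over baseline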
HEK293 MPD ctr 2-1 = nonspecific membrane potential effects, parental HEK293, confirmation, counter-screen for TRPC6 inhibitor project, cell-based, second counter screen; shares compounds with TRPC6 inh; parental HEK293 membrane potential dye fluorescence; maximal acetylcholine challenge after compound addition; signal change vs control, % at 10 µM; 920 tested, 31% active;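 active = membrane potential signal moving either way by over 3 SD of the maximum-effect control, in both duplicate plates, meaning non-specific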
HEK293 MPD ctr-1 = membrane potential modulation in parental HEK293, confirmation, counter-screen for TRPC6 inhibitor project, cell-based | shares compounds with TRPC6 inh | parental HEK293 membrane potential dye fluorescence | 920 tested, 60% active | membrane potential signal change, % at 10 µM;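 active = membrane potential signal shifting up or down by more than 3 SD of buffer-only wells, on both duplicate plates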
HEK293 MPD ctr-2 = parental HEK293 membrane potential modulation, confirmation, counter-screen for TRPC6 modulator project, cell-based; shares compounds with TRPC6 inh; membrane potential dye fluorescence; membrane potential signal change, % at 10 µM; 2,400 tested, 51% active; AID 488924, 2010;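 active = membrane potential signal moves up or down beyond 5 SD from buffer-only wells, on both duplicate plates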
HEK293 MPD ctr 2-2 = parental HEK293 nonspecific activity of TRPC6 modulators, second screen; shares compounds with TRPC6 inh; membrane potential dye fluorescence; after compound, maximal acetylcholine stimulation; inhibition, % at 10 µM; 2,400 tested, 14% active; AID 488926;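 active = membrane potential signal drops by more than 5 SD from the mean control signal, in both duplicate plates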
TRPC4/MOR mod = TRPC4 modulation by TRPC6 hit compounds, confirmation, selectivity assay for TRPC6 modulator project, cell-based, HEK293 TRPC4/mu-opioid, membrane potential dye, mouse; 2,400 tested, 69% active; membrane potential fluorescence; shares compounds with TRPC6 inh; AID 488927, 2010; percent change from control (negative = decrease, positive = increase), % at 10 µM;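 active = membrane potential signal moved up or down beyond 5 SD of buffer control wells, in both duplicate plates, actives on both sides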
TRPC4/MOR inh 2 = second selectivity test of TRPC6 modulators against mouse TRPC4 | HEK293 TRPC4/mu-opioid, membrane potential dye fluorescence; stimulated with maximal-effect DAMGO | shares compounds with TRPC6 inh | 2,400 tested, 55% active | inhibition, % at 10 µM;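 active = drop in membrane potential signal beyond 5 SD of the control wells in both duplicate plates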;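 also: TRPC4 counter screen for TRPC6 hits run under conditions tuned for TRPC6 not TRPC4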
TRPC6 inh conf = mouse TRPC6 channel inhibitors, confirmation, HEK293 cells, membrane potential dye, duplicate; 3,300 tested, 43% active; ACh-evoked depolarization; inhibition, % at 10 µM; shares compounds with TRPC6 inh;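 active = fluorescence ratio falls more than 5 SD below the full-stimulation control mean, in both duplicate runs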;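 also: integrated fluorescence ratio of peak minus minimum over baseline after agonist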
TRPC6 act conf = mouse TRPC6 channel activators, confirmation, HEK293 cells, membrane potential dye, duplicate | shares compounds with TRPC6 inh | HEK293-TRPC6 membrane potential dye fluorescence, FDSS | activation, % at 10 µM | 2,800 tested, 11% active | AID 488961, 2010;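 active = ratio signal rise beyond 5 SD above unstimulated control wells' mean, seen in both duplicate runs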
Hits are given with their value; i = inactive; nt = no result given; ! = a repeat was not active. Sampled rows, rich in hits. Any-hit rate of the full collection: about 2.3%.

SMILES	TRPC4 potent	TRPC6 activator	TRPC6 inh	TRPC4 agonist	TRPC4 block	TRPC6 inh conf	others
CC1CCOC2(O1)C(=O)Nc1ccccc12 (stereo not given)	i	i	i	i	i	nt
COc1ccc(CCNC(=O)CCCCCN2C(=O)[C@@H]3Cc4ccccc4CN3C2=O)cc1OC	i	i	i	i	i	nt
COc1cccc(CNC(=O)CCC2CCCN(C3CCOCC3)C2)c1 (stereo not given)	i	i	i	i	i	nt
Cc1cc(NC(=O)c2cccs2)n(-c2nc3ccccc3[nH]2)n1	i	i	i	i	i	nt
COCCNc1nc2nonc2nc1N1CCC(N(C)C)C1 (stereo not given)	i	i	-5.42	i	i	i	HEK293 MPD ctr-2=i;HEK293 MPD ctr 2-2=i;TRPC4/MOR mod=i;TRPC4/MOR inh 2=i;TRPC6 act conf=i
O=C1N/C(=C/c2ccc(N3CCOCC3)o2)C(=O)N1c1cccc(Cl)c1	i	19	i	i	i	i	HEK293 MPD ctr-2=120%;HEK293 MPD ctr 2-2=i;TRPC4/MOR mod=34%;TRPC4/MOR inh 2=i;TRPC6 act conf=i
COc1cc2c(cc1OC)C1(Nc3c-2c(Cc2ccccc2)nn3-c2ccccc2)C(=O)Nc2ccccc21 (stereo not given)	i	i	-6.78	i	i	i	TRPC4 sel inh 2=i;TRPC4 spec=-9.5%;HEK293 MPD ctr 2-1=i;HEK293 MPD ctr-1=i;TRPC6 act conf=i
COc1ccc(/C=N/Nc2nc3ccccc3o2)cc1O	i	i	i	i	i	nt
COc1ccccc1CCc1nnc(CCC(=O)NC(C)Cc2cccnc2)o1 (stereo not given)	i	i	i	i	i	nt
COC(=O)c1c(NC(=O)CN2CCN(Cc3ccc4c(c3)OCO4)CC2)sc(C)c1C	i	i	i	i	i	nt
COc1ccc([N+](=O)[O-])cc1NC(=O)C(C)N1CCCC1 (stereo not given)	i	i	-6.1	i	i	72%	HEK293 MPD ctr-2=i;HEK293 MPD ctr 2-2=86%;TRPC4/MOR mod=i;TRPC4/MOR inh 2=i;TRPC6 act conf=i
O=C(O)c1ccc(Cl)c(NC(=S)NC(=O)c2ccccc2[N+](=O)[O-])c1	i	i	i	i	i	nt
CCN(CC)CCC(=O)N1c2ccccc2Sc2ccc(Cl)cc21	i	i	-5.37	i	i	78.5%	HEK293 MPD ctr-2=216.5%;HEK293 MPD ctr 2-2=i;TRPC4/MOR mod=35.0%;TRPC4/MOR inh 2=45.5%
O=C(c1cccs1)N1CCCC(c2nc3c(nnn3Cc3ccccc3)c(=O)[nH]2)C1 (stereo not given)	i	i	i	i	i	nt
COc1cccc(CN2CC(C(=O)NCc3ccc(C)o3)CCC2=O)c1 (stereo not given)	i	i	i	i	i	nt
Cc1c(-c2ccccc2)nc2ccccc2c1C(=O)O	i	i	i	i	i	nt
CC(=O)Nc1sc(/C(C#N)=C/c2ccc(Cl)c(Cl)c2)nc1-c1ccc(C)cc1	i	13	i	i	i	i	HEK293 MPD ctr-2=254%;HEK293 MPD ctr 2-2=i;TRPC4/MOR mod=46%;TRPC4/MOR inh 2=i;TRPC6 act conf=76%
Cc1ccccc1OCC(=O)Nc1ccc2c(c1)C(=O)N(CCC(=O)O)C2=O	i	i	i	i	i	nt
CCN(CC)CCNC(=O)c1ccc2c(=O)n(C3CCCC3)c(=S)[nH]c2c1	i	i	-6.76	i	i	i	TRPC4 sel inh 2=i;TRPC4 spec=i;HEK293 MPD ctr 2-1=i;HEK293 MPD ctr-1=i;TRPC6 act conf=i
CCOC(=O)c1cc2c(=O)n3ccccc3nc2n(CCOC)c1=NC(=O)c1ccncc1	i	i	i	i	i	nt
O=C(/C=C\c1ccccc1OC(=O)c1ccccc1F)c1cc2ccccc2o1	i	i	-7.1	i	i	i	TRPC4 sel inh 2=i;TRPC4 spec=i;HEK293 MPD ctr 2-1=i;HEK293 MPD ctr-1=i;TRPC6 act conf=i
COc1ccc(Nc2nc(N)c3ccccc3n2)c(OC)c1	i	i	-10	i	-7	90%	HEK293 MPD ctr-2=-202%;HEK293 MPD ctr 2-2=86%;TRPC4/MOR mod=-42%;TRPC4/MOR inh 2=92%;TRPC6 act conf=i
Cc1ccccc1-n1nc(C(=O)c2cccs2)cc(-c2nc3ccccc3[nH]2)c1=N	i	i	-11	i	i	i	TRPC4 sel inh 2=66%;TRPC4 spec=-9.6%;HEK293 MPD ctr 2-1=i;HEK293 MPD ctr-1=i;TRPC6 act conf=i
Oc1ccc(C[C@H]2CNCCN2CC2CCCCC2)cc1	i	i	i	i	i	nt
COCCC(=O)N1CCC(Oc2ccc(C(=O)NCCn3cccn3)cc2)CC1	i	i	i	i	i	nt
Cc1ccc(CNc2ccc3c(c2)ncn3C(C)(C)C)cc1	21	i	-6.8	i	i	i	TRPC4 sel inh 2=52%;TRPC4 spec=12%;HEK293 MPD ctr 2-1=240%;HEK293 MPD ctr-1=i;TRPC6 act conf=i
Clc1c(-c2nnc3n2CCCCC3)sc2ccccc12	i	i	i	i	i	nt
NC(=O)c1ccccc1NC(=O)c1ccoc1	i	i	i	i	i	nt
Cc1ccc2nc(C)c(Cl)c(=O)n2c1	i	i	i	i	i	nt
